From ChEMBL document CHEMBL4038303, “Simultaneous Drug Targeting of the Promoter MYC G-Quadruplex and BCL2 i-Motif in Diffuse Large B-Cell Lymphoma Delays Tumor Growth” (J Med Chem, 2017)
Activity calls are given as the source filed them. The rule behind the calls is not given here.

Columns and labels:
Homo sapiens [1] = species: Homo sapiens; assay: Stabilization of BCL2 i-motif promoter DNA in BCL2 and MYC translocation-positive human VAL cells assessed as potentiation of CPA-induced cytotoxicity by measuring fold reduction in CPA IC50 at 2 to 3 uM after 96 hrs by MTS assay
Outline: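 MTS viability assay. 100 000 cells incubated 96 h with increasing CPA alone or with ligand (1−3 μM). Viability expressed relative to untreated cells. CPA IC50 fitted by Boltzmann sigmoidal equation with variable slope, and fold change in IC50 taken from the fitted values.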

U2932 [2] = assay: Potentiation of CPA-induced antitumor activity against human U2932 cells xenografted in SCID mouse assessed as tumor growth inhibition at 10 mg/kg, ip for 5 days cotreated with 7.5 mg/kg NSC-338258 measured on day 15 post first treatment (reference value: 44%); format: functional
Outline: (§1)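 U2932 DLBCL cells (10 × 10^6 in 100 μL sterile saline, viability >91%) injected subcutaneously into left flank of SCID mice (6−8 weeks, immunoglobulin ≤20 μg/mL). Mice pair-matched by tumor volume. Drugs given ip daily for 5 days, CPA 30 mg/kg; controls received all diluents. Tumor volume = a2 × b/2 (a smallest, b largest diameter); n = 5−8; Grubbs' test for outliers.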

Homo sapiens [3] = species: Homo sapiens; assay: Stabilization of BCL2 i-motif promoter DNA in BCL2 translocation-positive human SUDHL4 cells assessed as potentiation of CPA-induced apoptosis by measuring increase in caspase-3 activity at 3 uM after 24 hrs in presence of NSC-338258 by AFC based fluorescence assay (reference value: 30%)
Homo sapiens [4] = species: Homo sapiens; assay: Binding affinity to BLC2 i-motif promoter DNA in human SUDHL4 BCL2 translocation-positive cells assessed as downregulation of BCL2 protein levels at 1 to 3 uM after 24 hrs by Western blot analysis
Outline: (§2)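 Cell lines treated 24 h with compound up to 3 μM, with untreated and DMSO-treated controls. Lysates (20 μg total protein) probed by Western blot for BCL2 or MYC with antibodies at 1:1000; actin as loading control. Blots representative of triplicate experiments.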

Homo sapiens [5] = species: Homo sapiens; assay: Binding affinity to BLC2 i-motif promoter DNA in human VAL BCL2 and MYC translocation-positive cells assessed as downregulation of BCL2 protein levels at 1 to 3 uM after 24 hrs by Western blot analysis; outline: as §2
Mus musculus [6] = assay: Toxicity in scid mouse xenografted with human U2932 cells assessed as change in body weight at 10 mg/kg, ip administered for 5 consecutive days in presence of CPA; format: organism-based; conditions: in vivo
Outline: (§3)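 SCID mice (6−8 weeks, female or male, serum immunoglobulin ≤20 μg/mL by ELISA) implanted subcutaneously in left flank with 10 × 10^6 U2932 cells in 100 μL saline; pair-matched by tumor volume; dosed ip daily for 5 days; controls received all compound diluents; tumor volume a2 × b/2; outliers by Grubbs' test; two-tailed t test with Šidák–Bonferroni correction.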

HT = assay: Down regulation of BLC2 mRNA level in human HT cells up to 3 uM after 24 hrs by qPCR method; format: functional, cell-based
Outline: (§4)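 DLBCL lines grown in RPMI with 10% FBS (SUDHL4 15% FBS) and penicillin/streptomycin. Cells exposed for 24 h to rising concentrations up to 3 μM; DMSO as vehicle control. Total RNA isolated, target mRNA measured by TaqMan real-time qPCR, normalized to TBP and expressed relative to untreated cells; triplicate experiments, two-tailed t test.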

U2932 [7] = assay: Potentiation of CPA-induced antitumor activity against human U2932 cells xenografted in SCID mouse assessed as tumor growth inhibition at 10 mg/kg, ip for 5 days cotreated with 7.5 mg/kg NSC-338258 measured on day 12 post first treatment (reference value: 67%); format: functional; outline: as §1
Homo sapiens [8] = species: Homo sapiens; assay: (§5) Stabilization of BCL2 i-motif promoter DNA in BCL2 and MYC translocation-positive human VAL cells assessed as potentiation of CPA-induced apoptosis by measuring increase in caspase-3 activity at 3 uM after 24 hrs in presence of NSC-338258 by AFC based fluorescence assay (reference value: 30%)
Homo sapiens [9] = species: Homo sapiens; assay: Binding affinity to c-myc G-quadruplex DNA in human HT cells assessed as downregulation of MYC protein levels up to 3 uM after 24 hrs by Western blot analysis; format: cell-based; outline: as §2
Homo sapiens [10] = species: Homo sapiens; assay: Binding affinity to c-myc G-quadruplex DNA in BCL2 translocation-positive human SUDHL4 cells assessed as downregulation of MYC mRNA levels up to 3 uM after 24 hrs by qPCR method relative to control; outline: as §4
Homo sapiens [11] = species: Homo sapiens; assay: Binding affinity to BLC2 i-motif promoter DNA in BCL2 translocation-positive human SUDHL4 cells assessed as downregulation of Bcl2 mRNA levels at 1 to 3 uM after 24 hrs by qPCR method; outline: as §4
Homo sapiens [12] = species: Homo sapiens; assay: Binding affinity to BLC2 i-motif promoter DNA in human U2932 MYC translocation-positive and BCL2 amplification-positive cells assessed as downregulation of BCL2 protein levels at 1 to 3 uM after 24 hrs by Western blot analysis; outline: as §2
Homo sapiens [13] = species: Homo sapiens; assay: Binding affinity to c-myc G-quadruplex DNA in MYC translocation-positive and BCL2 amplification-positive human U2932 cells assessed as downregulation of MYC mRNA levels up to 3 uM after 24 hrs by qPCR method relative to control; outline: as §4
Mus musculus [14] = assay: Reduction in Myc mRNA level in tumor of SCID mouse xenografted with human U2932 cells at 10 mg/kg, ip administered for 5 consecutive days cotreated with CPA and NSC-338258 by qPCR method; format: functional, organism-based
Outline: (§6)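 Tumors from U2932 xenograft SCID mice given ip treatment daily for 5 days were harvested. Total RNA was taken from the same tumor preparations used for protein lysates, and MYC or BCL2 mRNA was quantified by TaqMan qPCR normalized to TBP. Comparisons were made with diluent-treated mice or CPA-only mice.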

Mus musculus [15] = assay: Toxicity in scid mouse xenografted with human U2932 cells assessed as change in body weight at 10 mg/kg, ip administered for 5 consecutive days in presence of CPA and NSC-338258; format: organism-based; conditions: in vivo; outline: as §3
Mus musculus [16] = assay: Reduction in Bcl2 mRNA level in tumor of SCID mouse xenografted with human U2932 cells at 10 mg/kg, ip administered for 5 consecutive days cotreated with CPA and NSC-338258 by qPCR method; format: functional, organism-based; outline: as §6
Homo sapiens [17] = species: Homo sapiens; assay: Binding affinity to BLC2 i-motif promoter DNA in MYC translocation-positive and BCL2 amplification-positive human U2932 cells assessed as downregulation of Bcl2 mRNA levels at 1 to 3 uM after 24 hrs by qPCR method relative to control; outline: as §4
U2932 [18] = assay: Potentiation of CPA-induced antitumor activity against human U2932 cells xenografted in SCID mouse assessed as reduction in tumor burden AUC at 10 mg/kg, ip for 5 days cotreated with 5 to 7.5 mg/kg NSC-338258 measured on day 9 to 15 post first treatment; format: functional, organism-based; outline: as §1
Homo sapiens [19] = species: Homo sapiens; assay: as §5, with “in” for “in BCL2 and”, “translocation-positive and BCL2 amplification-positive” for “translocation-positive”, “U2932” for “VAL”
U2932 [20] = assay: Potentiation of CPA-induced antitumor activity against human U2932 cells xenografted in SCID mouse assessed as tumor growth inhibition at 10 mg/kg, ip for 5 days cotreated with 7.5 mg/kg NSC-338258 measured on day 9 post first treatment (reference value: 50%); format: functional; outline: as §1
U2932 [21] = assay: Antitumor activity against human U2932 cells xenografted in SCID mouse assessed as reduction in tumor burden at 10 mg/kg, ip for 5 days cotreated with 5 to 7.5 mg/kg NSC-338258 measured on day 9 to 15 post first treatment
Homo sapiens [22] = species: Homo sapiens; assay: Binding affinity to BLC2 i-motif promoter DNA in BCL2 and MYC translocation-positive human VAL cells assessed as downregulation of Bcl2 mRNA levels at 1 to 3 uM after 24 hrs by qPCR method relative to control; outline: as §4

## COc1ccc2c(c1)CN([C@@H](C)[C@H]1CC[C@H]3[C@@H]4CC[C@H]5C[C@@H](O)CC[C@]5(C)[C@H]4CC[C@]13C)CO2
Homo sapiens [1]
  fold change (FC): 1.7
U2932 [2]
  TGI: 37%
Homo sapiens [3]
  Activity: 100%
Homo sapiens [4]
  Activity: Active
Homo sapiens [5]
  Activity: Active
Mus musculus [6]
  Activity: Non-Toxic
HT
  Activity: inactive
U2932 [7]
  TGI: 46%
Homo sapiens [8]
  Activity: 100%
Homo sapiens [9]
  Activity: inactive
Homo sapiens [10]
  Activity: inactive
Homo sapiens [11]
  Activity: 11 to 37%
Homo sapiens [12]
  Activity: Active
Homo sapiens [13]
  Activity: inactive
Mus musculus [14]
  Activity: Active
Mus musculus [15]
  Activity: Non-Toxic
Mus musculus [16]
  Activity: Active
Homo sapiens [17]
  Activity: 11 to 37%
U2932 [18]
  Activity: Active
Homo sapiens [19]
  Activity: 100%
U2932 [20]
  TGI: 50%
U2932 [21]
  Activity: inactive
Homo sapiens [22]
  Activity: 11 to 37%
